The text below walks through data of ChEMBL document CHEMBL4007453, “Identification of Non-Nucleoside Inhibitors of the Respiratory Syncytial Virus Polymerase Complex” (J Med Chem, 2017).

Converted amounts (≈) assume the structure as drawn. Some results are limits rather than exact numbers.

One series has as its system BEAS-2B. Put plainly: Cytotoxicity against human BEAS2B cells after 48 hrs by PrestoBlue staining based fluorescence assay. The format is cell-based. An outline of the steps:
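Uninfected BEAS-2B cells were exposed to compound for 48 h at 37°C. PrestoBlue was added and incubated 90 min at 37°C, then fluorescence was read (ex 560 nm, em 590 nm). Cytotoxic was defined as metabolic activity <70% of vehicle control. Highest concentration assessed for cytotoxicity was 90 µM, and CC50 came from four-parameter variable slope regression.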

A short description of series [1]: Selectivity index, ratio of CC50 for human BEAS2B cells to EC50 for inhibition of recombinant mkate-tagged-Respiratory syncytial virus-A2-L19F RNA-dependent RNA polymerase complex D489E mutant in human BEAS2B cells infected with Respiratory syncytial virus-A2-L19F. The format is toxicity, cell-based. Particulars: read-out: Ratio CC50/EC50. In a few lines:
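SI is CC50/EC50 in BEAS-2B cells. EC50 came from reporter RSV dose-response, 3-fold dilutions, top 10 µM. […] Both values from four-parameter variable-slope regression.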

Series [2] is described as follows: Inhibition of recombinant Respiratory syncytial virus-A2-L19F RNA-dependent RNA polymerase complex D489E mutant transfected with firefly luciferase gene at SMASh domain in human BEAS2B cells infected with Respiratory syncytial virus-A2-L19F assessed as reduction in viral replication measured after […] by bioluminescence assay. Particulars: human respiratory syncytial virus, A2-L19F, BEAS-2B. The format is cell-based. An outline of the steps: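 BEAS-2B cells (1.5×10^4/well) received 3-fold serial compound dilutions prepared in three repeats (top concentration 10 µM) and were infected with firefly-luciferase/SMASh reporter RSV-A2-L19F D489E (MOI 0.1). Luminescence was converted to % inhibition against four-replicate positive and negative controls per plate. EC50 came from four-parameter variable-slope regression.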

A short description of series [3]: Aqueous solubility of the compound in phosphate buffered saline at pH 7.4 after 90 mins by laser nephelometric method. The format is physicochemical. In a few lines: (§1)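 Stocks of 30 mg/mL in DMSO were serially diluted in DMSO, then into buffer to final 300 down to 1.5 µg/mL at 1% final DMSO. Diluent was PBS for pH 7.4 and citrate buffer for pH 3 and 5. Plates stood 90 min at ambient temperature. Forward-scatter laser nephelometry gave the concentration at which precipitation began.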

Series [4] is described as follows: Aqueous solubility of the compound in citrate buffer at pH 5 after 90 mins by laser nephelometric method. The format is physicochemical. An outline of the steps: as §1
Series [5] in a line: Aqueous solubility of the compound in citrate buffer at pH 3 after 90 mins by laser nephelometric method. The format is physicochemical. An outline of the steps:
as §1

Series [6] can be described thus: Inhibition of recombinant mkate-tagged-Respiratory syncytial virus-A2-L19F RNA-dependent RNA polymerase D489E mutant in human BEAS2B cells infected with Respiratory syncytial virus-A2-L19F assessed as reduction in progeny release measured after 48 hrs postinfection by fluorescence assay based progeny virus yield-based dose-response assay. The following applies: BEAS-2B. The format is cell-based. An outline of the steps:
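Cells in 12-well format infected with mKate-expressing recRSV-A2-L19F (MOI 0.05 particles/cell) in the presence of serial compound dilutions at 37°C. Cell-associated progeny harvested 48 h post-infection and released by one freeze/thaw cycle. Titres determined by TCID50 titration. Two repeats; EC50 derived by regression.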

The test system of series [7] is Respiratory syncytial virus. Put plainly: Inhibition of Respiratory syncytial virus-A2-L19F RNA-dependent RNA polymerase complex D489E mutant in human BEAS2B cells infected with Respiratory syncytial virus-A2-L19F by firefly luciferase reporter-based RSV minigenome assay. The format is cell-based.

One may read the CC50 as the concentration at which the toxic effect on the cells reaches its halfway point. Lower therefore signals harm at low concentration. In general, EC50 refers to the concentration at which the effect is half-maximal. In the case of `Cc1ccoc1C(=O)N1CCCn2nc(C(=O)NCc3ccccc3)cc2C1`, in the series with BEAS-2B, the CC50 was found to be 50 µM. In series [1], the selectivity ratio amounted to 42. Besides, the EC50 in series [2] stood at 1.2 µM.

Turning to `O=C(Nc1ccccc1)c1cc2n(n1)CCCN(C(=O)c1ccco1)C2`, the concentration for a half-maximal effect (EC50) in series [2] came to 7.1 µM.

With `Cc1c(C(=O)N2CCCn3nc(C(=O)Nc4ccccc4)cc3C2)oc2ccccc12`, the EC50 in series [2] came to 10 µM.

What is called solubility (kinetic) is solubility judged after dilution from a stock solution rather than from solid. `Cc1ccoc1C(=O)N1CCCn2nc(C(=O)N(C)c3ccccc3)cc2C1` displayed a CC50 in the series on BEAS-2B of over 90 µM. For the same compound, the selectivity ratio in series [1] is over 9. Also, the results for the kinetic solubility at 1.5 h in series [3], in series [4] and in series [5] were 58 µg/mL (≈ 153 µM), 25 µg/mL (≈ 66.1 µM) and 20 µg/mL (≈ 52.8 µM), respectively. Further, the 50% effective concentration (EC50) in series [2] turned out to be 10 µM.

In the series on BEAS-2B, `Cc1coc(C(=O)N2CCCn3nc(C(=O)Nc4ccccc4)cc3C2)c1C` gave a half-maximal cytotoxic concentration (CC50) of 30 µM. The selectivity ratio in series [1] came out at 13. In series [2], the half-maximal effective concentration (EC50) is 2.25 µM.

With `O=C(Nc1ccccc1)c1cc2n(n1)CCCN(C(=O)c1occc1-c1ccccc1)C2`, the EC50 in series [2] is over 10 µM.

On to `Cc1ccccc1NC(=O)c1cc2n(n1)CCCN(C(=O)c1occc1C)C2`, for which it took 1.1 µM to reach half-maximal cytotoxicity in the series on BEAS-2B (CC50). For the same compound, in series [1], the selectivity ratio was 8. The concentration giving a half-maximal response (EC50) in series [2] turned out to be 0.14 µM.

The compound `Cc1ccoc1C(=O)N1CCCn2nc(C(=O)Nc3ccc(F)cc3)cc2C1` showed a half-maximal cytotoxic concentration (CC50) in the series on BEAS-2B of 90 µM. The selectivity ratio in series [1] worked out at 273. In addition, in series [2], the EC50 stood at 0.33 µM.

For `Cc1ccoc1C(=O)N1CCCn2nc(C(=O)Nc3cncnc3)cc2C1`, the 50% effective concentration (EC50) in series [2] is over 10 µM.

For the compound `Cc1cc[nH]c1C(=O)N1CCCn2nc(C(=O)Nc3ccccc3)cc2C1`, in series [2], the EC50 was over 10 µM.

For the compound `Cc1ccn(C)c1C(=O)N1CCCn2nc(C(=O)Nc3ccccc3)cc2C1`, the EC50 in series [2] was over 10 µM.

As to `Cc1ccoc1C(=O)N1CCCn2nc(CNc3ccccc3)cc2C1`, the CC50 in the series with BEAS-2B was 10 µM. For the same compound, the selectivity ratio in series [1] is 20. Further, the EC50 in series [2] was found to be 0.5 µM.

`COc1cc(N2CCCC(CO)(Cc3cccc(Cl)c3)C2)ncn1` (configuration not stated): the EC50 in series [6] was determined as 0.13 µM. For the same compound, in series [7], the inhibition entry was “Dose-dependent effect”.

As for `CC(C)c1cc(C(=O)NCc2noc(-c3cccs3)n2)n(C)n1`, the EC50 in series [6] came to 0.03 µM. The inhibition result in series [7] is “Dose-dependent effect”.

In turn, `Cc1ccoc1C(=O)N1CCCn2cc(C(=O)Nc3ccccc3)cc2C1` gave a CC50 with BEAS-2B of over 90 µM. Further, the selectivity ratio in series [1] is over 28. Also, in series [2], the EC50 worked out at 3.19 µM.

As for `O=C(Nc1ccccc1)c1cc2n(n1)CCCN(C(=O)c1occc1Cl)C2`, the CC50 with BEAS-2B was found to be 30 µM. Also, the selectivity ratio in series [1] was 39. In addition, in series [2], the concentration giving a half-maximal response (EC50) was determined as 0.76 µM.

Consider `Cc1cc(C(=O)N2CCCn3nc(C(=O)Nc4ccccc4)cc3C2)oc1C`, for which the EC50 in series [2] is over 10 µM.

Take `Cc1ccoc1C(=O)N1CCCn2nc(C(=O)Nc3ccncn3)cc2C1`: in the series on BEAS-2B, the CC50 was 16.6 µM. Further, the selectivity ratio in series [1] came to 11. The EC50 in series [2] stood at 1.53 µM.

In the series on BEAS-2B, `Cc1ccc(NC(=O)c2cc3n(n2)CCCN(C(=O)c2occc2C)C3)cc1` showed a CC50 of 30 µM. The selectivity ratio in series [1] turned out to be 73. In addition, the concentration giving a half-maximal response (EC50) in series [2] was found to be 0.41 µM.

For the compound `Cc1ccoc1C(=O)N1CCn2nc(C(=O)Nc3ccccc3)cc2C1`, the EC50 in series [2] is over 10 µM.

Take `Cc1ccoc1C(=O)N1CCCn2nc(S(=O)(=O)Nc3ccccc3)cc2C1`: the EC50 in series [2] was over 10 µM.

Regarding `O=C(Nc1ccccc1F)c1cc2n(n1)CCCN(C(=O)c1ccco1)C2`, in the series with BEAS-2B, the midpoint of cytotoxicity, the CC50, lay at 3.7 µM. Also, in series [1], the selectivity ratio is 12. The EC50 in series [2] turned out to be 0.32 µM.

For the compound `Cn1c(=O)n(C)c2cc(Cn3cnc(-c4ccccc4)c3C3CC3)ccc21`, the 50% effective concentration (EC50) in series [6] was 0.17 µM. Moreover, the inhibition result in series [7] is “Dose-dependent effect”.

Consider `Cc1ccoc1C(=O)N1CCCn2nc(NS(=O)(=O)c3ccccc3)cc2C1`, for which the half-maximal effective concentration (EC50) in series [2] is over 10 µM.

For `CCc1ccoc1C(=O)N1CCCn2nc(C(=O)Nc3ccccc3)cc2C1`, the midpoint of cytotoxicity in the series with BEAS-2B, the CC50, lay at 10 µM. For the same compound, the selectivity ratio in series [1] was determined as 14. Besides, the half-maximal effective concentration (EC50) in series [2] was determined as 0.73 µM.

With `Cc1ccoc1C(=O)N1CCCn2nc(C(=O)Nc3ccc(F)cc3F)cc2C1`, in the series on BEAS-2B, the 50% cytotoxic concentration (CC50) was 5 µM. In addition, the selectivity ratio in series [1] is 83. Also, the 50% effective concentration (EC50) in series [2] turned out to be 0.06 µM.

For the compound `Cc1ccsc1C(=O)N1CCCn2nc(C(=O)Nc3ccccc3)cc2C1`, the concentration giving a half-maximal response (EC50) in series [2] was over 10 µM.

Turning to `Cc1ccoc1C(=O)N1CCCn2nc(C(=O)Nc3cccc(F)c3)cc2C1`, the CC50 in the series with BEAS-2B was found to be 30 µM. Further, the selectivity ratio in series [1] was determined as 143. Further, in series [2], the EC50 was determined as 0.21 µM.

In the case of `O=C(Nc1ccccc1)c1cc2n(n1)CCCN(C(=O)c1occc1C(F)(F)F)C2`, in the series with BEAS-2B, the CC50 was 30 µM. The selectivity ratio in series [1] is 6. Further, the EC50 in series [2] turned out to be 5.4 µM.

The compound `COc1ccc(NC(=O)c2cc3n(n2)CCCN(C(=O)c2occc2C)C3)cc1` had a cytotoxic concentration (CC50) with BEAS-2B of 90 µM. Besides, the selectivity ratio in series [1] amounted to 281. Besides, in series [2], the EC50 amounted to 0.32 µM.

For the compound `COc1cccc(NC(=O)c2cc3n(n2)CCCN(C(=O)c2occc2C)C3)c1`, in the series on BEAS-2B, the half-maximal cytotoxic concentration (CC50) is 30 µM. Besides, the selectivity ratio in series [1] is 56. Moreover, the concentration giving a half-maximal response (EC50) in series [2] worked out at 0.54 µM.

In the case of `Cc1cc(C)c(C(=O)N2CCCn3nc(C(=O)Nc4ccccc4)cc3C2)o1`, it took 2.6 µM to reach half-maximal cytotoxicity in the series on BEAS-2B (CC50). Moreover, the 50% effective concentration (EC50) in series [2] was 0.96 µM.

Consider `Cc1nc2ccccn2c1CN(C)C(=O)c1cc(COc2ccc(F)cc2F)on1`, for which the EC50 in series [6] came out at 0.05 µM. In addition, in series [7], the inhibition entry was “Dose-dependent effect”.

`Cc1ccoc1C(=O)N1CCCn2nc(NC(=O)c3ccccc3)cc2C1`: the EC50 in series [2] is over 10 µM.

On to `Cc1coc(C(=O)N2CCCn3nc(C(=O)Nc4ccccc4)cc3C2)c1`, for which the EC50 in series [2] was over 10 µM.

Regarding `Cc1cccc(NC(=O)c2cc3n(n2)CCCN(C(=O)c2occc2C)C3)c1`, the CC50 in the series with BEAS-2B amounted to 3.3 µM. Moreover, the selectivity ratio in series [1] stood at 12. Moreover, the EC50 in series [2] worked out at 0.28 µM.

Turning to `O=C(Nc1ccccc1)c1cc2n(n1)CCCN(S(=O)(=O)c1ccco1)C2`, the EC50 in series [2] was over 10 µM.

Consider `Cc1ccc(C(=O)N2CCCn3nc(C(=O)Nc4ccccc4)cc3C2)o1`, for which, in series [2], the half-maximal effective concentration (EC50) was over 10 µM.

The compound `COc1ccccc1NC(=O)c1cc2n(n1)CCCN(C(=O)c1occc1C)C2` registered a 50% cytotoxic concentration (CC50) with BEAS-2B of 3.3 µM. Besides, the selectivity ratio in series [1] stood at 11. Also, the kinetic solubility at 1.5 h in series [3] was 28 µg/mL (≈ 71 µM); in series [4] it was 43 µg/mL (≈ 109 µM); in series [5] it was 48 µg/mL (≈ 122 µM). In series [2], the 50% effective concentration (EC50) worked out at 0.31 µM.

As for `O=C(Nc1ccccc1)c1cc2n(n1)CCCN(C(=O)c1occ3c1CCC3)C2`, the 50% cytotoxic concentration (CC50) with BEAS-2B came to 10 µM. Moreover, in series [2], the concentration for a half-maximal effect (EC50) is 10 µM.

Turning to `Cc1ccoc1CN1CCCn2nc(C(=O)Nc3ccccc3)cc2C1`, the half-maximal effective concentration (EC50) in series [2] is over 10 µM.

With `O=C(Nc1ccccc1)c1cc2n(n1)CCCN(C(=O)c1ccncn1)C2`, the EC50 in series [2] was over 10 µM.
